# MsrA inhibitor: bovine MsrA inhibition. actives 0.75% (n = 360,000). AID 651718. purified bovine MsrA, absorbance read-out. inhibition, % at 15.5 µM; in the data active means inhibition above about 4.5%;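 further: 0% = vehicle wells with enzyme and 100% = reference inhibitor wells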
# MIN6 prolif: inducers of beta-cell replication in MIN6 cells | MIN6 cells proliferation, ATPlite luminescence, 48 h; cells starved in 0.2% serum; 100% = growth in 10% serum | proliferation, % at 10 µM | actives 0.29% (n = 330,000);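 active means compounds whose signal lies at least 3.5 SD above the mean of all wells on their plate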;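 further: 0% = DMSO-treated cells in low-serum medium and 100% = 10% serum control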
# MT1-MMP act inh: MT1-MMP (human) activation inhibition; P50281; HT1080 RFP-PRO-GFP cells, GFP/RFP ratio fluorescence, overnight; percent of plate control window, DMSO zero; GFP/RFP ratio change, % at 20 µM; actives 0.061% (n = 360,000); AID 651647;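 active means GFP/RFP ratio change of at least 30% with cell ATP level not reduced by more than half and red fluorescence within 50% of control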
#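 system = RFP-PRO-GFP reporter HT1080 cells | dosing = 20 µM single dose, 1% DMSO | timing = overnight cell settling, then overnight compound exposure, 37 °C, 5% CO2 | read-out basis = GFP/RFP fluorescence ratio | controls = DMSO and RFP-L50D-GFP cell wells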
# DAGLB inh: diacylglycerol lipase beta (human) inhibition | Q8NCG7 | HEK293T DAGLB membrane lysate, EnzChek fluorogenic substrate | inhibition, % at 5.17 µM | actives 0.059% (n = 340,000) | AID 504411; in the data active means inhibition above about 34%;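 further: 0% = enzyme with vehicle and 100% = wells lacking enzyme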
# Target sequence (Q8NCG7 whole entry, looked up): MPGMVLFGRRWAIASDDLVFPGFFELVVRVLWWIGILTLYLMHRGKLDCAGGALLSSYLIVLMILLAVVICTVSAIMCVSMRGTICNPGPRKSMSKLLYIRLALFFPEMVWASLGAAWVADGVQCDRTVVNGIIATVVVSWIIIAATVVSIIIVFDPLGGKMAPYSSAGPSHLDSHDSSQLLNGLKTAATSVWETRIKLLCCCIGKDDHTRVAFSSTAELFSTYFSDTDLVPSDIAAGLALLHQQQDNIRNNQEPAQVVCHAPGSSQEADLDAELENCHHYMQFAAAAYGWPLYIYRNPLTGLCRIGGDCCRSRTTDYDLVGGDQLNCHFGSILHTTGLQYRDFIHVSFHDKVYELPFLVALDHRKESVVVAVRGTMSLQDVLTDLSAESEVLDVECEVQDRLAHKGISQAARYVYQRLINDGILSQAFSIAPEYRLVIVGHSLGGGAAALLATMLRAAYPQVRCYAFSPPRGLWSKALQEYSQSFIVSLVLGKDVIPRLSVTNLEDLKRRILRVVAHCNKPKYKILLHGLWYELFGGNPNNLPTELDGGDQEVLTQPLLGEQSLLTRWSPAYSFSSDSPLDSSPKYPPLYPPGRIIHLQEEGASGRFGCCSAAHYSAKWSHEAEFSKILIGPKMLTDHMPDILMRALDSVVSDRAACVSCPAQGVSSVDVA
# SKN-1 inh: inhibitors of C. elegans SKN-1; actives 0.49% (n = 360,000); C. elegans VP596 Pgst-4::GFP/RFP ratio, acrylamide-induced, 24 h; AID 624304; inhibition, % at 21.8 µM;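 active means interference check ratio from 0.5 to 1.5 plus GFP to RFP signal ratio inhibition reaching or exceeding a fixed threshold, cut at about 30% in these data, passing the limit was not always enough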
# bovine MsrA act: bovine methionine sulfoxide reductase A activation. actives 0.3% (n = 360,000). purified bovine MsrA, absorbance read-out. activation, % at 10.6 µM. AID 602163; in the data active means activation above about 7.5%;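 further: 0% = vehicle and 100% = reference activator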
# MsrA activ conf: bovine methionine sulfoxide reductase A activation confirmed; shares compounds with bovine MsrA act; activation, % at 10.6 µM; AID 602270; purified bovine MsrA, absorbance read-out; actives 12% (n = 1,000); in the data active means activation above about 4%;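 further: enzyme coupled to thioredoxin and thioredoxin reductase with NADPH; 0% = vehicle wells and 100% = reference activator wells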
# Active calls of the source: *; . = not tested or not shown. Sampled rows, rich in hits. Any-hit rate of the full collection: about 1.8%.
SMILES,MsrA inhibitor,MIN6 prolif,MT1-MMP act inh,DAGLB inh,SKN-1 inh,bovine MsrA act,MsrA activ conf
NC(=O)c1ccc(CSc2nc3ccccc3s2)cc1,0.3,-2.0,4.2,0.7,-9.3,-15.0,.
CCc1cc2c(-c3ccccc3)cc(=O)oc2cc1OC(=O)c1cccs1,1.6,-5.9,-5.3,-3.4,1.4,11.1*,-3.9
CC(C)c1nc(NCC2CCCO2)c(C#N)c2c1COC(C)(C)C2 (stereo not drawn),1.4,-0.5,-0.9,-6.6,-8.8,10.0*,0.0
Cc1cnc(NC(=O)Nc2ccc(OCc3ccccc3)cc2)c(Br)c1,1.1,2.4,4.3,-5.2,4.6,0.7,.
COc1cccc(OCC(O)CNC(=O)c2oc3ccc(C)cc3c2C)c1 (stereo not drawn),-0.3,0.7,-4.3,-10.5,0.9,9.5*,-2.5
COc1ccc(C(C)=O)cc1CN1C(=O)C(C)N(c2ccc(C)cc2)C1=O (stereo not drawn),1.2,-0.1,0.6,-1.2,13.9,9.0*,-2.5
Cc1cc(C(=O)NNC(=O)Cc2ccc(Cl)c(Cl)c2)c(C)o1,1.8,-0.1,2.4,-0.8,-0.1,-2.6,.
CC(C)N(CCNC(=O)COc1ccc2oc3c(c2c1)CCCC3)C(C)C,2.7,-4.8,-1.0,-1.6,-11.9,-3.9,.
O=C(N/N=C\c1cn(-c2ccccc2)nc1-c1ccccc1)c1ccc2c(c1)OCO2,3.8,-2.2,10.2,-1.2,0.0,-2.5,.
C=CCn1c(COc2ccc(Cl)cc2)nnc1SCC(=O)NCC(=O)OCC,0.8,-3.1,2.8,-1.2,-1.2,8.2*,-0.5
CCN(CC)CCn1c2c(c(SCC(=O)Nc3nc4ccc(C)cc4s3)nc1=O)CCC2,0.2,-7.1,2.1,-1.1,-2.2,7.9*,-0.7
CN(CC(=O)N(CCO)Cc1ccccc1)S(=O)(=O)c1ccc2c(c1)c(=O)n(C)c(=O)n2C,-1.2,-2.2,-1.7,-5.0,6.7,-5.1,.
CCOC(=O)C(C)Oc1cccc2c(=O)n(CC(=O)Nc3cccc(OC)c3)ccc12 (stereo not drawn),1.0,-1.9,-1.5,-6.7,4.8,8.4*,-2.9
CC(=O)N1c2ccccc2Sc2ccc3ccccc3c21,0.5,.,-5.0,-3.0,22.7,9.2*,-2.7
CCOC(=O)[C@@H]1CSCCS(=O)(=O)N1C(=O)[C@H](C)NC(=O)OC(C)(C)C,-0.9,.,.,.,.,.,.
Nc1ccc2c(c1)C(=O)C(=O)c1ccccc1-2,1.0,-4.1,-35.7,-21.8,8.8,39.7*,29.4*
O=C(CCCn1c(=S)[nH]c2cc3c(cc2c1=O)OCO3)N1CCN(c2ccccn2)CC1,-0.4,.,-2.9,-0.4,-14.8,18.5*,2.8
O=C(CCN1C(=O)/C(=C\C=C\c2ccccc2)SC1=S)Nc1ccc(C(=O)O)cc1,0.3,-6.3,-2.8,9.3,3.5,-4.0,.
COc1ccc(Cn2nnnc2CN(Cc2cc3cc(C)ccc3[nH]c2=O)C2CCCC2)cc1,-0.5,-3.4,-4.0,-0.8,9.2,-5.9,.
CCOC(=O)C1(C)CCN1C(=O)COc1ccccc1 (stereo not drawn),2.0,.,-0.9,.,0.9,-1.9,.
COc1ccc(-c2cc(-c3ccccc3)nc(N3CCCC3)n2)cc1OC,0.1,-3.7,-7.9,-9.1,7.8,8.0*,-1.0
CCOC(=O)C1CCCN(C(=O)CCCn2nnnc2CN2CCOCC2)C1 (stereo not drawn),-0.2,1.6,-0.2,2.2,4.7,15.3*,-0.3
Nc1c(C(=O)O)ccc2c1C(=O)c1ccccc1C2=O,-0.1,-1.0,31.1,29.7,61.4,-1.4,.
Cc1ccc2nc(-c3ccc(SCC(=O)N4CCc5ccccc54)nc3)[nH]c2c1,-0.1,-2.6,1.0,-4.0,-4.5,-4.7,.
CCOC(=O)C(=O)/C(C#N)=C/Nc1ccccc1,0.4,-1.4,-1.3,-0.8,9.1,-3.9,.
SMILES,MsrA inhibitor,MIN6 prolif,MT1-MMP act inh,DAGLB inh,SKN-1 inh,bovine MsrA act,MsrA activ conf
COc1cccc(CN(C)S(=O)(=O)c2c(C)noc2C)c1OC,-0.7,-1.1,2.7,-3.5,-4.0,-6.1,.
CCc1nnc(N/N=C/c2cccs2)n1N,1.6,-1.8,3.8,-1.2,-11.6,8.1*,-2.1
COc1cc(/C=N/NC(=O)CC2(C)OCCO2)cc(Br)c1O,3.6,0.8,1.3,-0.7,13.1,-3.4,.
CCOC(=O)C1=C(C)N=C2SC(C(=O)OC)=CC(=O)N2C1c1ccc(OC)cc1 (stereo not drawn),1.2,-3.3,-13.3,2.9,4.8,-1.8,.
COC(=O)c1cc(=O)nc(NN=C(C)C)s1,1.5,.,.,.,.,.,.
O=C(O)c1cccc(C(=O)c2cccc3ccccc23)c1,0.6,-1.9,-2.1,3.0,1.4,-1.8,.
CCCCOCCCNC(=O)C[C@H]1C[C@@]2(C(=O)OC)C(=C[C@H](C(C)C)O[C@@H]2C2CC2)N(Cc2ccccc2)C1=O,0.9,.,.,.,.,.,.
CC(C)(C)C1=CC(CC(N)=O)(C(C)(C)C)OC1=O (stereo not drawn),-0.1,.,.,.,.,.,.
Cc1cc(NC(=O)C(C)C)ncc1NC(=O)Cc1ccccc1,-0.2,0.0,8.7,-3.9,19.0,9.6*,-3.0
O=c1c(C=NCC2CCCO2)c(-c2ccccc2)[nH]n1-c1ccc([N+](=O)[O-])cc1 (stereo not drawn),0.2,-0.3,3.9,1.8,11.1,-3.2,.
CCc1nnc(N/N=C\c2ccc(OC(C)=O)c(OC)c2)n1N,0.7,-3.4,.,-2.9,12.3,12.1*,-2.3
N#CC(c1nc2ccccc2nc1N1CCCC1)S(=O)(=O)c1cccs1 (stereo not drawn),2.8,-1.6,-39.9,2.5,-3.0,10.0*,-3.3
CCOC(=O)Cc1cc(=O)n2[nH]c(-c3ccccc3)c(-c3ccccc3)c2n1,2.6,-4.3,20.3,12.4,29.4,-2.1,.
COc1cc(SC)ccc1C(=O)OCC(=O)NC(=O)NC(C)C,-0.4,-4.0,2.2,1.1,-1.5,7.9*,-3.1
CCN(CC)CCNC(=O)c1ccc2c(c1NCCO)C(=O)c1ccccc1C2=O,13.9*,-4.0,10.3,.,42.0*,23.7*,8.7*
CCC(C)(C)n1nnnc1C(c1ccc(C)cc1)N1CCN(Cc2ccc3c(c2)OCO3)CC1 (stereo not drawn),0.0,-4.0,-7.2,-4.0,3.6,8.7*,-1.4
Cc1cccc(C(=O)N2CCCC(N3CCN(c4cccc(Cl)c4)CC3)C2)n1 (stereo not drawn),0.1,1.8,-0.7,0.9,-17.0,17.4*,-3.0
COc1ccc(OC)c(/C(C)=N/Nc2ccc(C(=O)O)cc2)c1,2.9,4.9,-0.9,2.0,-1.9,-6.5,.
c1ccc(SSc2ccccn2)nc1,.,-4.1,2.1,-0.9,-9.8,10.6*,7.5*
